This is an account of results in ChEMBL document CHEMBL2158000 (Bioorg Med Chem Lett, 2012).

The target of data set [1] is T1, Amine oxidase [flavin-containing] A (Homo sapiens, UniProt P21397).
T1 sequence (P21397 whole entry): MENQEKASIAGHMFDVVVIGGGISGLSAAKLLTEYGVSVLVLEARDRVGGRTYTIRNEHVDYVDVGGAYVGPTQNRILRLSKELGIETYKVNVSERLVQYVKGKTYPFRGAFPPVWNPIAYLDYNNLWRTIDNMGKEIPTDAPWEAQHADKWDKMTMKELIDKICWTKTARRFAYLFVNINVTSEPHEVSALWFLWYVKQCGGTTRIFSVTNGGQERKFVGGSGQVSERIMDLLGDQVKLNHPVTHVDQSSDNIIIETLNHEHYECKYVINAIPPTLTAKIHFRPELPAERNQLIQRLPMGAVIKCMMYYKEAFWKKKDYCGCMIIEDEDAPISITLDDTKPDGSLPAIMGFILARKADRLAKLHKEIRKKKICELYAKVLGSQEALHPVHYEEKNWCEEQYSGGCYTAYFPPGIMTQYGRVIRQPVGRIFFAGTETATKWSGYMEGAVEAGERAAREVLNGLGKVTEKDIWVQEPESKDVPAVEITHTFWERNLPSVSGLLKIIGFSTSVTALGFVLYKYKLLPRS
Description: Inhibition of human recombinant MAOA using kynuramine as substrate assessed as formation of 4-hydroxyquinoline after 20 mins by fluorescence spectrophotometry.

The target of data set [2] is T2, Amine oxidase [flavin-containing] B (Homo sapiens, UniProt P27338).
T2 sequence (P27338 whole entry): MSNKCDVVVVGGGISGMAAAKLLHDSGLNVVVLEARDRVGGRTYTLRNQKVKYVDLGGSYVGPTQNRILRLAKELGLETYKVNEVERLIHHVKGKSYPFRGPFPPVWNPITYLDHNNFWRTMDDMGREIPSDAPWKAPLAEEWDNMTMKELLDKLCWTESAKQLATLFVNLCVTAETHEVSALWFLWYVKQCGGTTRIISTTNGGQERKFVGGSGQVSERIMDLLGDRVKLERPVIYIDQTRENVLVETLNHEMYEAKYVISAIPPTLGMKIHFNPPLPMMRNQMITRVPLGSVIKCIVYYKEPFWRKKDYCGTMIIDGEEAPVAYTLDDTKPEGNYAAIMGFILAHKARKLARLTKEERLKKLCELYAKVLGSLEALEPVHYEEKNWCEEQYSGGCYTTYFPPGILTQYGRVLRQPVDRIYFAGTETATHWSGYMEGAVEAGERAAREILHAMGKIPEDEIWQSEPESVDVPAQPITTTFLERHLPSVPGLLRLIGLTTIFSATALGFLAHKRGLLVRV
Description: Inhibition of human recombinant MAOB using kynuramine as substrate assessed as formation of 4-hydroxyquinoline after 20 mins by fluorescence spectrophotometry.

Another data set is filed under the species Homo sapiens. The experiment in a line: Selectivity index, ratio of IC50 for human recombinant MAOA to IC50 for human recombinant MAOB.
For data set [3], the target named is T2, Amine oxidase [flavin-containing] B. The experiment in a line: Reversible inhibition of human recombinant MAOB using kynuramine as substrate assessed as residual activity at 100 times IC50 preincubated for 30 mins followed by 100 fold dilution measured after 20 mins by fluorescence spectrophotometry relative to control. The gist of the method: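 MAO-B was preincubated with inhibitor at 10× and 100× IC50 for 30 min, then diluted to 0.1× and 1× IC50. Residual activity was measured by fluorometry of 4-hydroxyquinoline from kynuramine and expressed as % of control. Irreversible reference inhibitor was at 10× IC50, diluted to 0.1× IC50.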

On to `COc1ccc(CSc2ccc3c(c2)C(=O)NC3=O)cc1`, for which the IC50 (commonly the concentration that gives 50% inhibition) in data set [1] came out at 1630 nM; in data set [2], 20 nM. Also, in the data set listed under Homo sapiens, the Ratio IC50 amounted to 82.
On to `O=C1NC(=O)c2cc(SCc3ccccc3)ccc21`, for which the Activity in data set [3] turned out to be 28%. The IC50 turned out to be 1920 nM in data set [1] and 4.5 nM in data set [2]. In the data set listed under Homo sapiens, the Ratio IC50 turned out to be 427.
Turning to `CC(C)CCSc1ccc2c(c1)C(=O)NC2=O`, the IC50 came to 380 nM in data set [1] and 15 nM in data set [2]. Moreover, the Ratio IC50 in the data set listed under Homo sapiens amounted to 26.
Take `O=C1NC(=O)c2cc(SCc3ccc(F)cc3)ccc21`: the IC50 in data set [1] was found to be 958 nM; in data set [2], 6.8 nM. The Ratio IC50 in the data set listed under Homo sapiens stood at 141.
With `O=C1NC(=O)c2cc(SCc3ccc(Cl)cc3)ccc21`, the IC50 in data set [1] was 506 nM; in data set [2], 5.6 nM. For the same compound, the Ratio IC50 in the data set listed under Homo sapiens is 90.
As to `O=C1NC(=O)c2cc(SCCc3ccccc3)ccc21`, the IC50 in data set [1] came out at 2270 nM; in data set [2], 30 nM. Besides, the Ratio IC50 in the data set filed under Homo sapiens came out at 76.
Regarding `O=C1NC(=O)c2cc(Sc3ccc(Br)cc3)ccc21`, the IC50 was 1010 nM in data set [1] and 364 nM in data set [2]. In addition, the Ratio IC50 in the data set listed under Homo sapiens came out at 2.8.
For `O=C1NC(=O)c2cc(Sc3ccc(Cl)cc3)ccc21`, the IC50 came to 1680 nM in data set [1] and 457 nM in data set [2]. The Ratio IC50 in the data set listed under Homo sapiens is 3.7.
As to `O=C1NC(=O)c2cc(SC3CCCCC3)ccc21`, the IC50 in data set [1] came to 1030 nM; in data set [2] it was 179 nM. Besides, the Ratio IC50 in the data set listed under Homo sapiens was found to be 5.8.
As for `O=C1NC(=O)c2cc(Sc3ccccc3)ccc21`, the IC50 in data set [1] turned out to be 8030 nM; in data set [2] it was 986 nM. In addition, the Ratio IC50 in the data set listed under Homo sapiens is 8.1.
As for `O=C1NC(=O)c2cc(SCc3ccc(Br)cc3)ccc21`, the IC50 in data set [1] was 273 nM; in data set [2] it was 7.4 nM. Moreover, the Ratio IC50 in the data set filed under Homo sapiens came to 37.
